Measurements reported in article PMC9719714 (International Journal of Nanomedicine, 2022).
Values joined by “and” are separate entries in the source; they are usually repeats but may differ in a detail not shown here. Identical values can stand only once. Like-named read-outs stand apart in the source and are kept apart here.

Columns and labels:
MRSA-pvl+ [1] = test: Time-kill experiment; format: cell-based, Staphylococcus aureus; conditions: >3 h of exposure (Figure S2)
Method in brief: (§1)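 S. aureus suspension (1.5 × 10^5 CFU/mL) and test compound, prepared at 150 μg/mL before mixing, were added in equal volumes to flasks of MH broth. A flask without test compound served as control. Flasks were shaken at 150 rpm and 37°C for 24 h. At set intervals, 100 μL aliquots were spread on MH agar for colony counts.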

MRSA [2] = test: Time-kill experiment; format: cell-based, Staphylococcus aureus; conditions: for inhibition at 150 µg/mL: Staphylococcus aureus, MRSA, read-out: percentage of inhibition (time-kill)
Method in brief: as §1

MRSA-pvl- [3] = test: Time-kill experiment; format: cell-based, Staphylococcus aureus; conditions: >3 h of exposure (Figure S2)
Method in brief: as §1

MSSA [4] = test: Time-kill experiment; format: cell-based, Staphylococcus aureus
Method in brief: as §1

MRSA-pvl+ [5] = test: Kirby-Bauer disk diffusion test; format: cell-based, Staphylococcus aureus; conditions: 18 h
Method in brief: (§2)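 Disk diffusion followed CLSI 2013. Sterile disks soaked in test compound (0–1000 µg/mL) were placed on MH agar and held 30 min at room temperature for diffusion. Plates were then incubated 18 h at 37°C and zones of inhibition read. Controls were distilled water (negative) and a 30 µg cefoxitin disk (positive). Strains were MSSA ATCC 25923 and community-acquired MRSA-pvl+ (A33) and pvl- (172817) lab isolates.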

MRSA [6] = test: CFU counting method; format: cell-based; conditions: Staphylococcus aureus, read-out: percentage of inhibition (CFU)
Method in brief: (§3)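 S. aureus strains (MRSA ATCC 700699; community-acquired MRSA-pvl+ A33 and MRSA-pvl- 172817 from the lab collection) at 1.5 × 10^5 CFU/mL were combined in well plates with MH broth and test compound (0–1000 μg/mL). Plates were shaken 4 h at 37°C, then diluted 100-fold and swabbed onto MH agar. After drying at room temperature, plates were incubated 18 h at 37°C and colonies counted. Percentage inhibition was calculated relative to distilled water (negative control); cefoxitin served as positive control.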

[7] = tested on: 3T3 murine fibroblast cells; test: In vitro cytotoxicity MTT assay; format: cell-based; conditions: 50 µg/mL, 24 h
[8] = In vitro cytotoxicity MTT assay; format: cell-based, murine; conditions: mouse, 3T3 murine fibroblast cells, cell viability
MSSA [9] = test: Kirby-Bauer disk diffusion test; format: cell-based, Staphylococcus aureus; conditions: 18 h
Method in brief: as §2

zebrafish embryos = test: Reactive oxygen species; format: in vivo
Method in brief: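 Wild-type AB zebrafish embryos at 24 hpf, one per well and 10 per group, were exposed to five concentrations of test compound for 30, 60, 120 or 240 min. Controls were distilled water and 0.5 mM H2O2. Embryos were washed in PBS and spun 10,000 rpm, 5 min, 4°C. They were homogenized in cold PBS and spun 12,372 rpm, 30 min, 4°C. Supernatant was incubated with DCFH-DA (stock 10 mg/mL in DMSO) 30 min in the dark; fluorescence read at ex 485/em 530 nm, in triplicate.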

MSSA [10] = test: HRTEM observation of treated bacteria; format: cell-based, Staphylococcus aureus; conditions: 150 µg/mL for 12 h
Method in brief: (§4)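 After the time-kill exposure, MRSA (ATCC 700699) and MSSA (ATCC 25923) cells were processed for electron microscopy. Reagents included glutaraldehyde, cacodylate buffer, osmium tetroxide and acetone, followed by resin embedding. Sections of 1 µm were cut and stained with toluidine blue, and areas were chosen by light microscopy. Sections were then mounted on 100-mesh copper grids, stained 15 min with 1% aqueous uranyl acetate, washed, and imaged at 100 kV.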

MRSA-pvl+ [11] = test: CFU counting method; format: cell-based; conditions: Staphylococcus aureus, read-out: percentage of inhibition (CFU)
Method in brief: as §3

MRSA-pvl- [12] = test: CFU counting method; format: cell-based, Staphylococcus aureus; conditions: 50 µg/mL
Method in brief: as §3

MRSA-pvl- [13] = test: Kirby-Bauer disk diffusion test; format: cell-based, Staphylococcus aureus; conditions: 18 h
Method in brief: as §2

MRSA [14] = test: HRTEM observation of treated bacteria; format: cell-based, Staphylococcus aureus; conditions: 150 µg/mL for 12 h
Method in brief: as §4

Question: For `CO[C@@]1(NC(=O)Cc2cccs2)C(=O)N2C(C(=O)O)=C(COC(N)=O)CS[C@@H]21` [CFX, cefoxitin], which “inhibition (time-kill)” value (MRSA-pvl+ [1]) is on record?
Answer: The value was “total inhibition”.

Question: And the “inhibition (time-kill)” value (MRSA [2]; >3 h of exposure (Figure S2))?
Answer: Its value is “total inhibition”.

Question: And the “inhibition (time-kill)” value (MRSA-pvl- [3])?
Answer: The value was “total inhibition”.

Question: What about the “inhibition (time-kill)” value (MSSA [4]; >3 h of exposure (Figure S2)) of the same molecule?
Answer: The value was “total inhibition”.

Question: Which “concentration at which growth is inhibited (zone of inhibition)” value (“concentration … (zone of inhibition)” below) (MRSA-pvl+ [5]) does the source give for `O=C(O)c1cc(O)c(O)c(O)c1` [GA, Gallic acid] here?
Answer: The value was 300 µg/mL.

Question: What about the inhibition at 50 µg/mL (MRSA [6]) of the same molecule?
Answer: Its inhibition at 50 µg/mL is 98.3%.

Question: And the cell viability [7]?
Answer: Its cell viability is 22.16%.

Question: What about the viability at 24 h, 50 µg/mL ([8]; 24 h) of the same molecule?
Answer: Its viability at 24 h, 50 µg/mL is 22.2%.

Question: What about the viability at 72 h, 50 µg/mL ([8]; 72 h) of the same molecule?
Answer: Its viability at 72 h, 50 µg/mL is 4.95%.

Question: What about the inhibition at 150 µg/mL (MRSA [2]; 2 h) of the same molecule?
Answer: The inhibition at 150 µg/mL was 44.9%.

Question: And the inhibition at 150 µg/mL (MRSA [2])?
Answer: Its inhibition at 150 µg/mL is 29.4%.

Question: What about the “concentration … (zone of inhibition)” value (MSSA [9]) of the same molecule?
Answer: Its value is 150 µg/mL.

Question: And the ROS content (zebrafish embryos; 50 and 300 μg/mL, 60 min post-exposure)?
Answer: The ROS content was “significantly elevated”.

Question: What about the ROS content (zebrafish embryos; 30 min of exposure) of the same molecule?
Answer: Its ROS content is “comparable ROS content to control groups”.

Question: What about the ROS content (zebrafish embryos; 120 min post-exposure) of the same molecule?
Answer: Its ROS content is “reverted to the normal range”.

Question: And the “morphological changes of bacterial cells (HRTEM)” value (MSSA [10])?
Answer: Its value is “disrupted morphology and damaged surface”.

Question: What about the inhibition at 50 µg/mL (MRSA-pvl+ [11]) of the same molecule?
Answer: The inhibition at 50 µg/mL was 80.1%.

Question: And the “inhibition (CFU)” value (MRSA-pvl- [12])?
Answer: Its value is “significant inhibition”.

Question: And the “concentration … (zone of inhibition)” value (MRSA-pvl- [13])?
Answer: Its value is 300 µg/mL and 150 µg/mL.

Question: And the “morphological changes of bacterial cells (HRTEM)” value (MRSA [14])?
Answer: Its value is “disrupted morphology and damaged surface”.

Question: And the inhibition at 150 µg/mL (MSSA [4]; Staphylococcus aureus, MSSA, 2 h, read-out: percentage of inhibition (time-kill))?
Answer: The inhibition at 150 µg/mL was 50.7%.
